A selection: hits, their analogues and other compounds. The true share with any hit is near 2.1%.
DNMT1 inh = blocks human DNA methyltransferase DNMT1 | P26358 | hit rate 0.83% among 360,000 | DNMT1 molecular beacon, Hinp1I cleavage, fluorescence | inhibition (reported as % activation of signal), % at 10 µM; in the data active means inhibition above about 50%
GRK2 inh = blocks RNA aptamer binding to human GRK2; hit rate 0.59% among 330,000; AID 488847; P25098; inhibition of aptamer binding, % at 10 µM; bead flow cytometry, FAM-aptamer displacement from GRK2;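 active means inhibition of aptamer binding above 40%, roughly 3 SD of noise, on plates passing a quality check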;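 further: median bead fluorescence of bound FAM aptamer so fluorescent compounds give negative values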
Scp-1 inhibitor = inhibitors of human Scp-1 phosphatase; AID 493091; Recombinant Scp1, phosphopeptide, malachite green phosphate absorbance; hit rate 0.88% among 340,000; Q9GZU7; inhibition, % at 20 µM;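 active means inhibition above about 50% at 20 µM, limit read from the data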
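Test system: SCP-1 phosphatase catalytic domain, residues 76-261; measured by: colorimetric phosphate reagent with accelerator and stabiliser, absorbance at 630 nm; timing: enzyme reaction 45 min at room temperature, colour 5 min, stabilisation 30 min; also added: Phosphorylated 17-residue peptide substrate; compound dosing: one concentration, 20 µM, with 1.0% DMSO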
LMPTP inh = LMPTP (human) inhibition. P24666. recombinant LMPTP-A, OMFP fluorogenic substrate, fluorescence intensity. inhibition, % at 20 µM. hit rate 0.22% among 360,000;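 active means compounds that cut the enzyme signal by at least half of the control window in the single-dose screen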
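Assay system: LMPTP-A, protein tyrosine phosphatase of low molecular weight / Medium: pH 6.0 Bis-Tris buffer with DTT and Triton X-100 / Schedule: 50 min enzyme reaction at room temperature, protected from light / Measured by: endpoint fluorescence intensity from OMFP dephosphorylation / Read-out basis: % inhibition relative to no-enzyme and uninhibited control wells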
STEP block = STEP (human) phosphatase inhibition. hit rate 0.25% among 360,000. P54829. inhibition, % at 20 µM. recombinant STEP, OMFP fluorogenic substrate, fluorescence;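 active means inhibition at 20 µM, scaled per plate between control wells, above about 37%, limit read from the data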
Target sequence (P54829 whole entry, looked up): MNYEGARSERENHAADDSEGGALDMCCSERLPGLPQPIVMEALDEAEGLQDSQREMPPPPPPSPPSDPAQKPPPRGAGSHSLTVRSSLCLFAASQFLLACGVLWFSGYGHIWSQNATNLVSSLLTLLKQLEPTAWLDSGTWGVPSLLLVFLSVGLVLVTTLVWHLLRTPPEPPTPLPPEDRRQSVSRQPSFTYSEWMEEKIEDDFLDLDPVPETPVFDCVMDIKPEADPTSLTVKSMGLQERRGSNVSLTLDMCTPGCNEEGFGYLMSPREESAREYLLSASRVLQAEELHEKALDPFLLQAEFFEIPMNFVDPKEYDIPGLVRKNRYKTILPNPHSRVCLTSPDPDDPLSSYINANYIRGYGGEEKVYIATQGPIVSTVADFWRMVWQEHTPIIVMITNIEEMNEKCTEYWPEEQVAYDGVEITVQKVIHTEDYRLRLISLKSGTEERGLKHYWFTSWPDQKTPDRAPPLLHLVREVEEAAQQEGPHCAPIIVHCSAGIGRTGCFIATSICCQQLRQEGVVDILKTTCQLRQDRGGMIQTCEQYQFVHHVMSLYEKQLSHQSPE
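Assay system: isolated STEP enzyme. Buffer or medium: pH 6.0 Bis-Tris with DTT and Tween 20. Also added: fluorogenic phosphatase substrate OMFP at 25 µM final. Dosing: 20 µM, 1% DMSO. Timing: 20 min reaction, room temperature, in the dark. Measured by: fluorescence intensity, excitation 480 nm, emission 540 nm. Evaluation: normalized % inhibition.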
SUMO1 PPI mod = SUMO1-SIM interaction modulation | P63165 | AID 602429 | SUMO1 binding to a labelled peptide, TR-FRET, 1 h | hit rate 0.33% among 360,000 | inhibition, % at 20 µM; in the data active means inhibition above about 37%
STEP inh conf = confirmation of human STEP phosphatase inhibitors | inhibition, % at 20 µM | recombinant STEP, OMFP fluorogenic substrate, fluorescence | shares compounds with STEP block | hit rate 32% among 520; call rule not given here
A number is an active result; n = inactive; x = not tested or not shown.

SMILES | DNMT1 inh | GRK2 inh | Scp-1 inhibitor | LMPTP inh | STEP block | SUMO1 PPI mod | STEP inh conf
CCOc1cc(/C=C(\C#N)C(=O)Nc2ccccc2C(=O)O)ccc1OC(=O)c1ccc(C)cc1 | n | n | n | n | 58 | n | n
COc1ccc2nc(NC(=O)c3cc(C)oc3C)sc2c1 | n | n | n | n | n | n | x
O=C(NCc1ccccc1)[C@@H]1C[C@H]1[C@@H](NP(=O)(c1ccccc1)c1ccccc1)c1ccccc1 | n | x | n | n | n | n | x
O=c1c2cc(Cl)ccc2nc(-c2ccccc2)n1O | n | n | n | n | n | n | x
CCCCNC(=O)c1cccc(C(=O)NCCCC)c1 | n | n | n | n | 96 | n | n
CCC(C(=O)N/N=C(\C)c1cccnc1)c1ccccc1 (stereo not drawn) | n | n | n | n | n | n | x
CCn1c(SCC(=O)N/N=C/C=C\c2ccccc2[N+](=O)[O-])nc2ccccc21 | n | n | n | n | 52 | n | n
COCCn1c(SCCN2CCOCC2)nc2c1c(=O)[nH]c(=O)n2C | n | n | n | n | 60 | n | n
Cc1cccc2c(C(=O)N3CCN(c4ccccn4)CC3)cc(-c3cccc(Br)c3)nc12 | n | n | n | n | 69 | n | n
Cn1c(SCC(=O)N2CCCC2)nc2cccnc21 | n | n | n | n | 52 | n | n
COc1ccc(OCC(=O)Nc2ccc3oc(-c4ccncc4)nc3c2)cc1 | n | n | n | n | 49 | n | n
Cc1cc(C)c2nc(-c3ccccn3)cc(C(=O)Nc3ccc(S(=O)(=O)Nc4onc(C)c4C)cc3)c2c1 | 68 | n | n | n | 41 | n | 72
CC1(C)Cc2c(sc(NC(=O)C(=O)NCCCN3CCOCC3)c2C(N)=O)CO1 | n | n | n | n | 40 | n | n
Cc1ccc(N(CC(O)Cn2c3ccccc3c3ccccc32)S(C)(=O)=O)c(C)c1 (stereo not drawn) | n | n | n | n | n | n | x
CC(=O)c1ccc(S(=O)(=O)N2CCN(c3nc(-c4cccnc4)nc4ccccc34)CC2)cc1 | n | n | n | n | n | n | x
NS(=O)(=O)c1ccc(NC(=S)N2CCN(Cc3ccc4c(c3)OCO4)CC2)cc1 | n | n | n | n | 92 | n | n
O=C1CC(N(Cc2ccc3c(c2)OCO3)C(=O)Nc2ccc(F)cc2)C(=O)N1c1ccccc1 (stereo not drawn) | n | n | n | n | n | n | x
CC(=O)c1c(C)[nH]c(C(=O)Nc2cccc3ccccc23)c1C | n | n | n | n | n | n | x
O=C(C(=O)N(Cc1ccccc1)Cc1ccccc1)c1c(-c2ccccc2)[nH]c2ccccc12 | n | x | n | n | n | n | x
CN1C(=O)S/C(=C/c2cccn2-c2cccc(C(=O)O)c2)C1=O | n | n | n | n | n | n | x
COc1ccc(NC(=S)N(CCC(C)C)C2CCN(C(C)C)CC2)cc1Cl | n | n | n | n | 98 | n | 79
O=S(=O)(c1ccc2ccccc2c1)N1CCCCCC1 | n | n | n | n | n | n | x
CCOCCCNC(=O)NC(=O)CN1CCN(S(=O)(=O)c2ccc3c(c2)OCCO3)CC1 | n | n | n | n | n | n | x
COc1cccc(NC(=O)Cc2cn(C)c3ccccc23)c1 | n | n | n | n | 50 | n | n
COc1ccccc1NS(=O)(=O)c1cc(NC(=O)c2sccc2C)ccc1N1CCCC1 | n | n | n | n | 98 | n | 93
CN(C)CC(=O)c1c(N)n(Cc2ccccc2)c(=O)n(C)c1=O | n | n | n | n | n | n | x
Cc1cccc(C(=O)NCC(=O)N(C)Cc2nc3ccccc3c(=O)[nH]2)c1 | n | n | n | n | 97 | n | n
CC(=O)NS(=O)(=O)c1ccc(NC(=O)c2cc3c(=O)n4ccccc4nc3s2)cc1 | n | n | n | n | n | n | x
COc1cccc(-c2cc3nc(NCc4ccccc4F)n(C)c(=O)c3s2)c1 | n | x | x | n | n | n | x
Cc1ccc(C(=O)n2c(-c3ccccc3)cnc2SCC(=O)Nc2ccccc2)cc1 | n | n | n | n | 73 | n | n
